From article PMC4675651 (Drug Design, Development and Therapy, 2015)
Entries after “also recorded” stand apart in the source; their conditions may differ. Like-named read-outs stand apart in the source and are kept apart here.

Tests used:
[1] = test system: murine and human adipocytes; details: ref Alonso-Castroa et al [20]; cited from earlier work
[2] = test system: C2C12 cells; experiment: MTT cytotoxicity assay; assay type: cell-based; details: 24 hours
Outline: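 C2C12 cells were grown in DMEM with 10% FBS at 37 °C, 5% CO2, seeded in 96-well plates and exposed to test compound for 24 h. MTT (5 mg/mL stock) was added for 4 h at 37 °C. Formazan was dissolved in DMSO and read at 490 nm. Viability is relative to untreated control (100%). Six wells per treatment; three independent experiments.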

[3] = test system: L6 myotubes; details: ref Choi et al [19]; cited from earlier work
[4] = test system: insulin signaling (IRβ, AKT, ERK1/2, GLUT4, phosphotyrosine) in C2C12 myotubes; experiment: Western blot of insulin signaling in insulin-stimulated C2C12 myotubes; assay type: cell-based
Outline: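 C2C12 myoblasts at 75% confluence were differentiated in DMEM with 2% horse serum for 4–6 days. Myotubes were pretreated 1 h with test compound (in DMSO), then given 10 nM insulin for 10 min. Whole-cell lysates and plasma-membrane fractions were blotted (10% SDS-PAGE) for phospho/total IRβ, AKT, ERK1/2, GLUT4, phosphotyrosine and actin; ECL detection. Phospho normalised to total, expressed as fold of insulin alone; n=3.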

[5] = target: T1, TCPTP (Homo sapiens, UniProt P17706); experiment: PTP selectivity panel; assay type: biochemical
T1 sequence (P17706 5-275 limits assumed): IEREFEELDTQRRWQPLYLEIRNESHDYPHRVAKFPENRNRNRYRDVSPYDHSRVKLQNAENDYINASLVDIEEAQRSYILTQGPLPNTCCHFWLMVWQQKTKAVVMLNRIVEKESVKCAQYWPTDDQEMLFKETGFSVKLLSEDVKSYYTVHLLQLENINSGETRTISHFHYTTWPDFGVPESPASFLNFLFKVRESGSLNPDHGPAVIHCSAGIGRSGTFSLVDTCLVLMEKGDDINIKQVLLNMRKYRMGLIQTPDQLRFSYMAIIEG
Outline: (§1)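 Recombinant catalytic domains in pH 7.0 buffer (50 mmol/L MOPS, 100 mmol/L NaCl, 1 mmol/L EDTA, 1 mmol/L DTT, 1 mg/mL BSA). Enzyme preincubated with test compound 5 min at 37 °C. Then pNPP (100 mmol/L stock) added, 10 min at 37 °C. Stopped with NaHCO3; p-nitrophenol read at 405 nm. IC50 by fitting concentration–inhibition curves; triplicate points.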

[6] = target: T2, PTP1B (Homo sapiens, UniProt P18031); experiment: PTP1B inhibition measurement; assay type: biochemical
T2 sequence (P18031 3-277 limits assumed): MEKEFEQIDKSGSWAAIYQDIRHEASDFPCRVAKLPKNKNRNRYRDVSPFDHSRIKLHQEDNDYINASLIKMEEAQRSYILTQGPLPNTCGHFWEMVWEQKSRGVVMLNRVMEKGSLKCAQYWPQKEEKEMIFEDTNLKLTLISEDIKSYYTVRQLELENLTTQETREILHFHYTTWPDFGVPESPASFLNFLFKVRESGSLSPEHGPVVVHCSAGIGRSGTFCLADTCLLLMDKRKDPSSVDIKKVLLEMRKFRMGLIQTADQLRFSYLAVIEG
Outline: as §1

[7] = test system: insulin signaling (IRβ, AKT, ERK1/2, phosphotyrosine) in adipose tissue, skeletal muscle, and liver; experiment: Western blot of insulin signaling in tissues of T2DM mice; assay type: in vivo; details: 200 mg/kg, 8 weeks
Outline: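 After 8 weeks of dosing, subcutaneous adipose, skeletal muscle and liver were snap-frozen and homogenised in SDS sample buffer lacking bromophenol blue, then spun 12,000 × g, 20 min, 4 °C. 20 µg protein run on 8–10% SDS-PAGE. Membranes blocked 2 h in 3% BSA/TBST; primaries overnight at 4 °C, HRP secondaries 2 h. ECL and densitometry; phospho normalised to total, normal mice = 100%; n=3.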

[8] = target: T3, SHP1 (Homo sapiens, UniProt P29350); experiment: PTP selectivity panel; assay type: biochemical
T3 sequence (P29350 244-515 limits assumed): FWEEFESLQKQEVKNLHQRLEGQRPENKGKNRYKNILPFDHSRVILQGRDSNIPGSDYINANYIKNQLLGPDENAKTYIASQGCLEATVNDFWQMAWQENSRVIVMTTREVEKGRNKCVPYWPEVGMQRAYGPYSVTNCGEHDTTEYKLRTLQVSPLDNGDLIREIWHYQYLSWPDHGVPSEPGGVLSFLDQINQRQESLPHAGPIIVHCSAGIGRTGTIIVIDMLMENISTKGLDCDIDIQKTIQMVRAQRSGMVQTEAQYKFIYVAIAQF
Outline: as §1

[9] = test system: T2DM mice; assay type: in vivo; details: for Serum TC / Serum TG / Body weight / Effect on serum TC and TG: T2DM mice; for Serum TC / Serum TG: 200 mg/kg oral once per day, mean ± SD (n=8–10); for Body weight: 200 mg/kg oral once a day for 8 weeks; for Effect on serum TC and TG: 200 mg/kg oral, 8 weeks
Outline: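 Male Kunming mice (8 weeks, 18–22 g) fed high-fat diet (20% sucrose, 10% lard, 2.5% cholesterol, 1% sodium cholate, 66.5% chow) for 4 weeks. After an 8 h fast, STZ 35 mg/kg i.p. in citrate-buffered saline pH 4.4, daily for 1 week. Test compound by oral gavage daily for 8 weeks, DMSO stock diluted in 0.9% saline; saline vehicle. Weekly 8-h-fasted tail-vein glucose (glucometer) and body weight; serum TG/TC by kits.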

[10] = target: T4, HePTP (Homo sapiens, UniProt P35236); experiment: PTP selectivity panel; assay type: biochemical
T4 sequence (P35236 97-350 limits assumed): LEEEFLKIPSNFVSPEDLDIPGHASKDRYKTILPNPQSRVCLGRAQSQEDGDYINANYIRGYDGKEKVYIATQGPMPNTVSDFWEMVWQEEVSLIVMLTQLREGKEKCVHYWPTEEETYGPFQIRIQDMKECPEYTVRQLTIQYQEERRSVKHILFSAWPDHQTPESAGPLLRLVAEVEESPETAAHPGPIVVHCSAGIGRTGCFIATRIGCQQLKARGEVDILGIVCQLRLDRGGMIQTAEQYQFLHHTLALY
Outline: as §1

[11] = test system: PTP1B−/− mice; experiment: Honokiol treatment of PTP1B gene knockout mice; assay type: in vivo; details: pre-experiments, Figure S2
[12] = target: T5, SHP2 (Homo sapiens, UniProt Q06124); experiment: PTP selectivity panel; assay type: biochemical
T5 sequence (Q06124 247-517 limits assumed): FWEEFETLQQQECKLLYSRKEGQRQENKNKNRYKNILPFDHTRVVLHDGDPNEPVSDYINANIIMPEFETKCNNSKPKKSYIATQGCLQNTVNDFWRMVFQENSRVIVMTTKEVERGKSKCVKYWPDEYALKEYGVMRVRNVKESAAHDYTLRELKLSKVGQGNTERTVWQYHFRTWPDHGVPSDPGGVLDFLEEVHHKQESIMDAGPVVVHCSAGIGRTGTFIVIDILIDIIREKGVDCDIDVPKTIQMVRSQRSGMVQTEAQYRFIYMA
Outline: as §1

[13] = test system: PPAR-γ; details: in vitro; ref Atanasov et al [18]; cited from earlier work
[14] = honokiol 0 to 30 µM 1 hour, then 10 nM insulin 10 minutes

For C=CCc1ccc(O)c(-c2ccc(O)c(CC=C)c2)c1 [Honokiol], the Glucose uptake [1] is listed as “stimulates glucose uptake”, the “Maximum concentration without cytotoxicity” value [2] is listed as 40 µM and the Glucose uptake [3] is listed as “stimulates glucose uptake”. The “Tyrosine phosphorylations of cellular proteins” value [4] was “enhanced”, the “Insulin-induced GLUT4 level in the plasma membrane fraction” value ([4]; GLUT4 in whole cell lysates not altered) was “dose-dependently increased” and the “Insulin-stimulated tyrosine phosphorylation of ERK” value [4, 14] was “enhances”. For the same molecule, the “Insulin-stimulated tyrosine phosphorylation of IRβ” value [4, 14] was “largely enhanced”, the “Serine phosphorylation of AKT” value [4, 14] was “enhances” and the IC50 [5] was 604.4 ± 4.89 µM. For the same molecule, the “Selectivity on PTP1B over TCPTP” value ([5]; from IC50 values) was “approximately ninefold”, the Ki [6] was 6.67 µM and the “Inhibition type on PTP1B” value ([6]; Lineweaver–Burk plot, 1/v versus 1/[pNPP]) was “reversible competitive inhibitory activity; also recorded: competing with the substrate for the enzyme active site”. The “Serine phosphorylation of AKT in adipose tissue, skeletal muscle, and liver” value [7] was “enhanced”, the “Tyrosine phosphorylation of ERK in adipose tissue, skeletal muscle, and liver” value [7] was “enhanced” and the IC50 [8] was 763.2 ± 5.49 µM. The “Selectivity on PTP1B over SHP1” value ([8]; from IC50 values) was ~ 12 fold, the “Serum TC” value ([9]; 0 week) was 3.62 ± 0.15 mmol/L and the “Serum TG” value ([9]; 0 week) was 0.51 ± 0.03 mmol/L. The “Serum TC” value ([9]; 8 week) was 3.67 ± 0.16 mmol/L, the “Serum TG” value ([9]; 8 week) was 0.48 ± 0.03 mmol/L and the Body weight [9] was “decreased at early treatment and then gradually increased”. For the same molecule, the “Effect on serum TC and TG” value [9] was “does not affect TC and TG”, the Macroscopic organ toxicity ([9]; brain, heart, kidneys, liver, spleen, stomach, large and small intestine, and lungs) was “no macroscopic toxicity” and the “Dose with the most significant hypoglycemic effects (pre-experiments)” value ([9]; series 10, 50, 100, 150, 200, 250, and 300 mg/kg, data not shown) was 200 mg/kg. The IC50 [10] was 890 ± 9.46 µM, the “Selectivity on PTP1B over HePTP” value ([10]; from IC50 values) was ~ 14 fold and the “Blood glucose in PTP1B−/− mice” value [11] was “cannot affect; also recorded: No hypoglycemic potency”. The “Body weight in PTP1B−/− mice” value [11] was “No potency of honokiol on the amelioration of body weight”, the IC50 [12] was 785.5 ± 6.83 µM and the “Selectivity on PTP1B over SHP2” value ([12]; from IC50 values) was ~ 12 fold. For the same molecule, the PPAR-γ activation [13] was “novel nonadipogenic partial PPAR-γ activator”.

With CN(C)C(=N)N=C(N)N [Metformin, reference compound] the “Serum TC” value ([9]; 0 week) was 3.70 ± 0.31 mmol/L, the “Serum TG” value ([9]; 0 week) was 0.54 ± 0.02 mmol/L and the “Serum TC” value ([9]; 8 week) was 3.57 ± 0.11 mmol/L. The “Serum TG” value ([9]; 8 week) was 0.49 ± 0.04 mmol/L, the Body weight [9] was “stable body weight” and the “Effect on serum TC and TG” value [9] was “no significant difference”.
